In brackets after ≈: the same amount, converted by molar mass. Where a SMILES comes first, the peptide text is derived from it. [ ]: non-standard residue; d: D form. Orn = NCCC[C@H](N)C(=O)O

For ten compounds, MIC results are on record in ChEMBL document CHEMBL1137436, “Development of Tyrocidine A analogues with improved antibacterial activity” (2007).

Test [1] relates to Bacillus subtilis. Nature of the test: Antibacterial activity against Bacillus subtilis MRL 18734 in presence of 25 mg/L calcium by microdilution method. The test is classed as functional. The method, boiled down: (§1)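 CLSI broth microdilution MIC. Compounds dissolved in cation-adjusted Mueller-Hinton broth (CAMHB), or in a little DMSO then broth. Overnight cultures suspended in saline to 0.5 McFarland, diluted 1:100 in CAMHB, added to wells of diluted compound. Drug-free wells quantitatively subcultured to confirm actual colony counts. Calcium at 25 or 50 mg/L.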
On the technique in general: Broth dilution looks for growth in wells or tubes with falling amounts of substance.

In test [2] the test system is Staphylococcus aureus. The test can be described thus: Antibacterial activity against methicillin-susceptible Staphylococcus aureus ATCC 29213 in presence of 25 mg/L calcium by microdilution method. In kind it is functional. The method, boiled down:
(§2)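 CLSI broth microdilution in cation-adjusted Mueller-Hinton broth (CAMHB); compounds dissolved in CAMHB or a little DMSO then broth. Overnight cultures suspended in saline to 0.5 McFarland, diluted 1:100 in CAMHB and added to wells of diluted compound. Drug-free wells subcultured quantitatively for actual colony counts. Calcium at 25 or 50 mg/L as the line states.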

The test system of test [3] is Staphylococcus aureus. The test can be described thus: Antibacterial activity against methicillin-resistant Staphylococcus aureus ATCC 33592 in presence of 25 mg/L calcium by microdilution method. In kind it is functional. The method, boiled down:
as §2

Test [4] relates to Staphylococcus epidermidis. Nature of the test: Antibacterial activity against methicillin-resistant Staphylococcus epidermidis MRL 19010 in presence of 25 mg/L calcium by microdilution method. In kind it is functional. The essentials: as §2
Test [5] relates to Enterococcus faecalis. The test can be described thus: Antibacterial activity against Enterococcus faecalis ATCC 29212 in presence of 25 mg/L calcium by microdilution method. The test is classed as functional. The method, boiled down:
as §2

Test [6] concerns Bacillus cereus. Nature of the test: Antibacterial activity against Bacillus cereus MRL 18731 in presence of 25 mg/L calcium by microdilution method. The test is classed as functional. The essentials: as §1
Test [7] has as its system Escherichia coli. The test can be described thus: Antibacterial activity against Escherichia coli ATCC 25922 in presence of 25 mg/L calcium by microdilution method. The test is classed as functional. The essentials: as §1
The test system of test [8] is Enterococcus faecalis. Nature of the test: Antibacterial activity against vancomycin-resistant Enterococcus faecalis MRL 17001 in presence of 25 mg/L calcium by microdilution method. The test is classed as functional. The method, boiled down:
as §2

For test [9], the system named is Staphylococcus aureus. Nature of the test: microbe, parasite or virus in culture. Conditions: ATCC 29213.
The test system of test [10] is Staphylococcus epidermidis. Nature of the test: Antibacterial activity against methicillin-resistant Staphylococcus epidermidis MRL 19010 in presence of 50 mg/L calcium by microdilution method. The test is classed as functional. The essentials:
as §2

In test [11] the test system is Enterococcus faecalis. The test can be described thus: Antibacterial activity against Enterococcus faecalis ATCC 29212 in presence of 50 mg/L calcium by microdilution method. In kind it is functional. The essentials: as §2
Test [12] relates to Staphylococcus aureus. Nature of the test: microbe, parasite or virus in culture. Conditions: ATCC 33592.
For test [13], the system named is Bacillus subtilis. The test can be described thus: Antibacterial activity against Bacillus subtilis MRL 18734 in presence of 50 mg/L calcium by microdilution method. The test is classed as functional. The method, boiled down: (§3)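 CLSI broth microdilution. Compounds dissolved in cation-adjusted Mueller-Hinton broth (CAMHB), or in a small amount of DMSO followed by broth. Overnight cultures suspended in saline to 0.5 McFarland, diluted 1:100 in CAMHB and added to wells of diluted compound. Drug-free wells subcultured quantitatively to give actual colony counts. Calcium tested at 50 mg/L, alongside the standard 25 mg/L.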

Test [14] has as its system Bacillus cereus. The test can be described thus: Antibacterial activity against Bacillus cereus MRL 18731 in presence of 50 mg/L calcium by microdilution method. The test is classed as functional. The essentials:
as §3

Test [15] relates to Enterococcus faecalis. The test can be described thus: Antibacterial activity against vancomycin-resistant Enterococcus faecalis MRL 17001 in presence of 50 mg/L calcium by microdilution method. In kind it is functional. The method, boiled down: as §2
Test [16] has as its system Escherichia coli. Nature of the test: Antibacterial activity against Escherichia coli ATCC 25922 in presence of 50 mg/L calcium by microdilution method. In kind it is functional. The method, boiled down: as §1

Take `CC(C)C[C@@H]1NC(=O)[C@H](CCCN)NC(=O)[C@H](C(C)C)NC(=O)[C@H](Cc2c(F)c(F)c(F)c(F)c2F)NC(=O)[C@H](CCC(N)=O)NC(=O)[C@H](CC(N)=O)NC(=O)[C@@H](Cc2ccccc2)NC(=O)[C@H](Cc2ccccc2)NC(=O)[C@@H]2CCCN2C(=O)[C@@H](Cc2ccccc2)NC1=O`: the MIC in [1] was determined as 8 µg/mL; in test [2] it was 16 µg/mL; in test [3] it was 16 µg/mL; in test [4] it was 2 µg/mL; in test [5], 2 µg/mL; in test [6] it was 8 µg/mL. Also, the results for the MIC in test [7] and in test [8] were > 256 µg/mL and 2 µg/mL, respectively.

In the case of `CC(C)C[C@@H]1NC(=O)[C@H](CCCN)NC(=O)[C@H](C(C)C)NC(=O)[C@H](Cc2ccc(O)cc2)NC(=O)[C@H](CCCCN)NC(=O)[C@H](CC(N)=O)NC(=O)[C@@H](CCCCN)NC(=O)[C@H](Cc2ccccc2)NC(=O)[C@@H]2CCCN2C(=O)[C@@H](Cc2ccccc2)NC1=O`, the MIC in test [1] was 2 µg/mL; in test [2], 16 µg/mL; in test [3] it was 16 µg/mL; in test [4] it was 4 µg/mL; in test [5], 32 µg/mL; in test [6], 16 µg/mL. Moreover, the MIC stood at 32 µg/mL in [7] and 8 µg/mL in test [8].

Consider `CC(C)C[C@@H]1NC(=O)[C@H](CCCN)NC(=O)[C@H](C(C)C)NC(=O)[C@H](Cc2c(F)c(F)c(F)c(F)c2F)NC(=O)[C@H](CCC(N)=O)NC(=O)[C@H](CC(N)=O)NC(=O)[C@@H](Cc2ccccc2)NC(=O)[C@H](Cc2c(F)c(F)c(F)c(F)c2F)NC(=O)[C@@H]2CCCN2C(=O)[C@@H](Cc2ccccc2)NC1=O`, for which the MIC in [1] was 128 µg/mL; in test [2] it was > 256 µg/mL; in test [3] it was > 256 µg/mL; in test [4], 256 µg/mL; in test [5], 32 µg/mL; in test [6] it was 256 µg/mL. Besides, the MIC in test [7] is > 256 µg/mL; in [8], 32 µg/mL.

Regarding `CC(C)C[C@@H]1NC(=O)[C@H](CCCN)NC(=O)[C@H](C(C)C)NC(=O)[C@H](Cc2ccc(O)cc2)NC(=O)[C@H](CCCCN)NC(=O)[C@H](CC(N)=O)NC(=O)[C@@H](Cc2ccccc2)NC(=O)[C@H](Cc2c(F)c(F)c(F)c(F)c2F)NC(=O)[C@@H]2CCCN2C(=O)[C@@H](Cc2ccccc2)NC1=O`, the MIC stood at 8 µg/mL in [1]; 16 µg/mL in [2]; 8 µg/mL in test [3]; 4 µg/mL in test [4]; 4 µg/mL in test [5]; 8 µg/mL in test [6]. For the same compound, the MIC in [7] is > 256 µg/mL; in test [8], 4 µg/mL.

As to `CC(C)C[C@@H]1NC(=O)[C@H](CCCN)NC(=O)[C@H](C(C)C)NC(=O)[C@H](Cc2ccc(O)cc2)NC(=O)[C@H](CCCCN)NC(=O)[C@H](CC(N)=O)NC(=O)[C@@H](Cc2ccccc2)NC(=O)[C@H](Cc2ccccc2)NC(=O)[C@@H]2CCCN2C(=O)[C@@H](Cc2ccccc2)NC1=O` (cyclo(F[dF]NKYV[Orn]L[dF]P)), the MIC in test [1] worked out at 2 µg/mL; in [2], 4 µg/mL; in test [3], 4 µg/mL; in test [4], 2 µg/mL; in test [5], 2 µg/mL; in [6], 2 µg/mL. In addition, the MIC amounted to 128 µg/mL in test [7] and 2 µg/mL in test [8].

Consider `CC(C)C[C@@H]1NC(=O)[C@H](CCCN)NC(=O)[C@H](C(C)C)NC(=O)[C@H](Cc2ccc(O)cc2)NC(=O)[C@H](CCC(N)=O)NC(=O)[C@H](CC(N)=O)NC(=O)[C@@H](CCCCN)NC(=O)[C@H](Cc2ccccc2)NC(=O)[C@@H]2CCCN2C(=O)[C@@H](Cc2ccccc2)NC1=O`, for which the MIC in test [1] worked out at 16 µg/mL; in test [2], 32 µg/mL; in [3] it was 64 µg/mL; in [4] it was 32 µg/mL; in test [5] it was 64 µg/mL; in test [6], 64 µg/mL. The MIC was found to be 128 µg/mL in test [7] and 32 µg/mL in test [8].

Take `CC(C)C[C@@H]1NC(=O)[C@H](CCCN)NC(=O)[C@H](C(C)C)NC(=O)[C@H](Cc2ccc(O)cc2)NC(=O)[C@H](CCC(N)=O)NC(=O)[C@H](CC(N)=O)NC(=O)[C@@H](Cc2ccccc2)NC(=O)[C@H](Cc2ccccc2)NC(=O)[C@@H]2CCCN2C(=O)[C@@H](Cc2ccccc2)NC1=O` [TYROCIDINE A] (cyclo(F[dF]NQYV[Orn]L[dF]P)): the MIC amounted to 16 µg/mL in [1]; 32 µg/mL in [2]; 32 µg/mL in test [3]; 16 µg/mL in test [4]; 16 µg/mL in test [5]; 16 µg/mL in [6]. Further, the MIC was > 128 µg/mL in test [7] and 16 µg/mL in test [8].

Take `CC(C)C[C@@H]1NC(=O)[C@H](CCCN)NC(=O)[C@H](C(C)C)NC(=O)[C@H](Cc2ccc(O)cc2)NC(=O)[C@H](CCCCN)NC(=O)[C@H](CC(N)=O)NC(=O)[C@@H](CCCCN)NC(=O)[C@H](Cc2c(F)c(F)c(F)c(F)c2F)NC(=O)[C@@H]2CCCN2C(=O)[C@@H](Cc2ccccc2)NC1=O`: the MIC in test [1] was found to be 2 µg/mL; in test [2] it was 8 µg/mL; in test [3], 8 µg/mL; in test [4], 4 µg/mL; in test [5], 16 µg/mL; in test [6], 4 µg/mL. The figures for the MIC in test [7] and in test [8] were 32 µg/mL and 4 µg/mL, respectively.

Regarding `CCCCCCCCCC(=O)N[C@@H](Cc1c[nH]c2ccccc12)C(=O)N[C@H](CC(N)=O)C(=O)N[C@@H](CC(=O)O)C(=O)N[C@@H]1C(=O)NCC(=O)N[C@@H](CCCN)C(=O)N[C@@H](CC(=O)O)C(=O)N[C@H](C)C(=O)N[C@@H](CC(=O)O)C(=O)NCC(=O)N[C@H](CO)C(=O)N[C@@H]([C@H](C)CC(=O)O)C(=O)N[C@@H](CC(=O)c2ccccc2N)C(=O)O[C@@H]1C`, the MIC in test [9] worked out at 0.25 µg/mL (≈ 0.154 µM); in [10], 0.5 µg/mL; in [11], 1 µg/mL; in test [1], 1 µg/mL; in test [12], 0.25 µg/mL (≈ 0.154 µM); in test [13], 0.25 µg/mL. Moreover, the MIC in test [2] worked out at 1 µg/mL; in test [3], 1 µg/mL; in test [14] it was 0.25 µg/mL; in test [4] it was 1 µg/mL; in test [5], 1 µg/mL; in test [6] it was 0.5 µg/mL. In addition, the MIC in test [7] is > 128 µg/mL; in test [15], 1 µg/mL; in test [8] it was 2 µg/mL; in test [16], > 128 µg/mL.

Turning to `CC(C)C[C@@H]1NC(=O)[C@H](CCCN)NC(=O)[C@H](C(C)C)NC(=O)[C@H](Cc2ccc(O)cc2)NC(=O)[C@H](CCC(N)=O)NC(=O)[C@H](CC(N)=O)NC(=O)[C@@H](Cc2ccccc2)NC(=O)[C@H](Cc2c(F)c(F)c(F)c(F)c2F)NC(=O)[C@@H]2CCCN2C(=O)[C@@H](Cc2ccccc2)NC1=O`, the MIC in test [1] is 4 µg/mL; in test [2] it was 8 µg/mL; in test [3], 16 µg/mL; in test [4], 8 µg/mL; in [5] it was 4 µg/mL; in test [6], 4 µg/mL. The results for the MIC in [7] and in [8] were > 256 µg/mL and 8 µg/mL, respectively.
